Data set [1] concerns Cortical neurone. Briefly: Cytotoxicity against E17 Sprague-Dawley rat primary cortical neurons at 10 to 30 uM after 24 hrs by MTT assay. It is filed as cell-based. (Tetrazolium assays rely on reduction of a dye to a coloured formazan, in cell work by metabolically active cells.)
The nature of data set [2]: Inhibition of Cu2+-induced amyloid beta (1 to 42 residues) (unknown origin) aggregation assessed as reduction in amyloid beta fibril load at 50 uM after 24 hrs by phosphotungstic acid staining-based transmission electron microscopic method. In a few lines: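 Aβ1-42 (25 µM) ± CuCl2 (25 µM) ± compound (50 µM) in HEPES/NaCl pH 6.6, incubated 24 h at 37 °C. Aliquots placed on carbon-coated copper grids for 30 min, stained 20 s with 2% phosphotungstic acid, imaged by TEM. Clioquinol as comparator.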

A short description of data set [3]: Inhibition of Cu2+-mediated amyloid beta (1 to 42) peptide-induced cytotoxicity in E17 Sprague-Dawley rat primary cortical neurons assessed as neuroprotective activity by measuring increase in cell viability at 1 uM after 24 hrs by MTT assay. The method in brief: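 Rat E17 primary cortical neurons after 9 days in culture. Aβ1-42 samples, prepared as for the dot blot (± Cu2+, ± compound), added to the cultures at 1 µM for 24 h. Viability by MTT, normalized to the vehicle group. EGCG and clioquinol as positive controls.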

Data set [4] addresses T1, Amine oxidase [flavin-containing] B (Homo sapiens, UniProt P27338).
T1 sequence (P27338 whole entry): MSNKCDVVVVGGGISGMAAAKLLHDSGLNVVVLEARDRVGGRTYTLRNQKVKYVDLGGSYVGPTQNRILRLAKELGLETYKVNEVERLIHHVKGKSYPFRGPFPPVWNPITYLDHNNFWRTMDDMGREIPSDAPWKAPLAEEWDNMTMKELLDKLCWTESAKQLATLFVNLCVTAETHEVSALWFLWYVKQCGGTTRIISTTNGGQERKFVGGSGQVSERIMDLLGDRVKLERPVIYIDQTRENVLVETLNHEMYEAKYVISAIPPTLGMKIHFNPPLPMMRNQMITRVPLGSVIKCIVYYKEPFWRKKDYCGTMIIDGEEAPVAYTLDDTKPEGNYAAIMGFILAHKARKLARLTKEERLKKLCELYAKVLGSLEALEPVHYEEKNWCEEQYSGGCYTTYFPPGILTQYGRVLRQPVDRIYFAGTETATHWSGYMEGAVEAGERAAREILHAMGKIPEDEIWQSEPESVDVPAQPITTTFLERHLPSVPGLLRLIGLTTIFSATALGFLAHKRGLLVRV

Data set [5] is described as follows: in vitro. The conditions noted are these: PAMPA. (In PAMPA a lipid-coated filter parts donor from acceptor wells.)
Data set [6] is described as follows: Antioxidant activity assessed as trolox equivalent of AAPH radical scavenging activity preincubated for 10 mins followed by AAPH addition measured every 2 mins for 180 mins by ORAC-FL assay. It counts as functional. The method in brief:
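Compound at 20 µM (diluted from 10 mM DMSO stock in 75 mM phosphate, pH 7.4) with fluorescein (0.117 µM diluted) for 10 min at 37 °C, then AAPH (40 mM solution) added. Fluorescence (ex 485/em 535) read every 2 min for 180 min. […] Triplicate wells, ≥3 runs.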

In data set [7] the target is Butyrylcholinesterase (Rattus norvegicus) (UniProt Q9JKC1). The data set can be described thus: Inhibition of BuChE in rat serum at 40 uM using butyrylthiocholine iodide as substrate after 20 mins by Ellman's method.
For data set [8], the target named is Butyrylcholinesterase (Rattus norvegicus, UniProt Q9JKC1). Briefly: Inhibition of BuChE in rat serum using butyrylthiocholine iodide as substrate after 20 mins by Ellman's method. (In general: In Ellman's method for cholinesterases, released thiocholine reacts with DTNB.)
For data set [9], the species on record is Homo sapiens. The data set can be described thus: Selectivity index, ratio of IC50 for recombinant human MAOA to IC50 for recombinant human MAOB. In a few lines:
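Recombinant human MAO-A (12.5 µg/mL) or MAO-B (75 µg/mL) preincubated 15 min at 37 °C with compound (diluted from 10 mM DMSO stock in 50 mM KH2PO4, pH 7.4). Amplex Red working solution added: 2 mM p-tyramine (MAO-A) or benzylamine (MAO-B), 2 U/mL HRP. After 15 min at 37 °C, fluorescence read (ex 545/em 590), background from enzyme-free wells subtracted.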

Data set [10] addresses T2, Acetylcholinesterase (Rattus norvegicus, UniProt P37136).
T2 sequence (P37136 whole entry): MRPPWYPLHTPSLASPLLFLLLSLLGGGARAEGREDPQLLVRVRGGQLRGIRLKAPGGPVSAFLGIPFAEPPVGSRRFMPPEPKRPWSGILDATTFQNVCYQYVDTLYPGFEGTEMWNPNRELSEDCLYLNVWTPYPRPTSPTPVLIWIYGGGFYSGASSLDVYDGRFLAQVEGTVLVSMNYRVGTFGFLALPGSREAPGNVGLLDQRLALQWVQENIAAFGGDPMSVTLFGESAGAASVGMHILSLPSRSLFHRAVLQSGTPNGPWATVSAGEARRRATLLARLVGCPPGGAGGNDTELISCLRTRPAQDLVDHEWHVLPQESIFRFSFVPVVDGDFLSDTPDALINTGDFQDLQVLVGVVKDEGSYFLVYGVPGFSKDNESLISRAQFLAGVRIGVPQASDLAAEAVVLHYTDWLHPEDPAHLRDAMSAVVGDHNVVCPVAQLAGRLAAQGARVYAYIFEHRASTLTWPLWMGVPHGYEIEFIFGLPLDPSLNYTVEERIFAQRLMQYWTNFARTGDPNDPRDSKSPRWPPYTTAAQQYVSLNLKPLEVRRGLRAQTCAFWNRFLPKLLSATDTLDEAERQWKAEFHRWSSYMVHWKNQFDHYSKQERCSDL
The data set can be described thus: Inhibition of AChE in rat cortex homogenate using acetylthiocholine iodide as substrate after 20 mins by Ellman's method.

The target in data set [11] is T3, Amine oxidase [flavin-containing] A (Homo sapiens, UniProt P21397).
T3 sequence (P21397 whole entry): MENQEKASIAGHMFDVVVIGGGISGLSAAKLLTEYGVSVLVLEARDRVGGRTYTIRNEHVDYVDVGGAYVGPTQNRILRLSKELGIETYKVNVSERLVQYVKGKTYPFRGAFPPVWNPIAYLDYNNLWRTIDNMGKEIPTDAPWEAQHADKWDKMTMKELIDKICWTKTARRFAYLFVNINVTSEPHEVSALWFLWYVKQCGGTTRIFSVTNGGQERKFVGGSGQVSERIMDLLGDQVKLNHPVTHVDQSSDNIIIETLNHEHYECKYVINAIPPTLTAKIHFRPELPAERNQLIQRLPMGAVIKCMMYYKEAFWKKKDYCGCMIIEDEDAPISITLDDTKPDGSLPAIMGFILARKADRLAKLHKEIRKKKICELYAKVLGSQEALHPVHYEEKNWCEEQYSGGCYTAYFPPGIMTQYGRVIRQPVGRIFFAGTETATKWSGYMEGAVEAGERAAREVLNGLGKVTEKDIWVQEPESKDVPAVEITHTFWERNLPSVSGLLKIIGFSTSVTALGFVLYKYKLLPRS
The data set can be described thus: Inhibition of recombinant human MAOA using p-tyramine as substrate preincubated for 15 mins followed by substrate addition measured after 15 mins by Amplex red reagent based fluorescence assay.

The species entered for data set [12] is Rattus norvegicus. Briefly: Selectivity index, ratio of IC50 for BuChE in rat serum to IC50 for AChE in rat cortex homogenate. It is filed as tissue-based.
The nature of data set [13]: in vitro. The following applies: PAMPA, pH 7.4.

Consider four molecules from ChEMBL document CHEMBL4138195, “Discovery of novel propargylamine-modified 4-aminoalkyl imidazole substituted pyrimidinylthiourea derivatives as multifunctional agents for the treatment of Alzheimer's disease” (Eur J Med Chem, 2018).

Activity calls are given as the source filed them. The calls are words filed in the database; no cut-off is given here.

Butyrylcholinesterase, sequence (Q9JKC1 whole entry): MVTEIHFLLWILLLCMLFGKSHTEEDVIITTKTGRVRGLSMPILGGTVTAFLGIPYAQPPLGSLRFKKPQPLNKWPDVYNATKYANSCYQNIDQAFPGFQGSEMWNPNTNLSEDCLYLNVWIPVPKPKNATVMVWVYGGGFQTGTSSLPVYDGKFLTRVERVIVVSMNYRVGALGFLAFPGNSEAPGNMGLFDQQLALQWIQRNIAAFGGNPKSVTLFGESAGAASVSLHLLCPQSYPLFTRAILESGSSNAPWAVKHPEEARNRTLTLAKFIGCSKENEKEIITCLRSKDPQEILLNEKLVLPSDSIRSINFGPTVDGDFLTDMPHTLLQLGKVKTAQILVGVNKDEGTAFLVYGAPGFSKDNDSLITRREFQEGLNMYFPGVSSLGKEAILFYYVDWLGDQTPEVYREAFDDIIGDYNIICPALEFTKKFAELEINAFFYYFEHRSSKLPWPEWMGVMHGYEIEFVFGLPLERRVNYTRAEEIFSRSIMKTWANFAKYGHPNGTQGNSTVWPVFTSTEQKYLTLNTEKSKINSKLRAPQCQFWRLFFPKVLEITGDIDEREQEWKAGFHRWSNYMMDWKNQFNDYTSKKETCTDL
Butyrylcholinesterase (Rattus norvegicus), sequence (Q9JKC1 as listed by the source): as the sequence (Q9JKC1 whole entry) above

As to `COc1cc2c(cc1OC)C(=O)C(CC1CCN(Cc3ccccc3)CC1)C2` (centres undefined) [DONEPEZIL], the Activity result in data set [1] is given as “Non-Toxic”.
One may read the inhibition as the percentage by which the read-out fell short of the control. For the molecule `Oc1c(I)cc(Cl)c2cccnc12`, the inhibition result in [2] is “Active”. Besides, the outcome in data set [3] was Active.
What is called IC50 is the concentration needed to halve the response being measured. A word on the Papp: it is the rate of passage across a membrane or cell layer, normalised by area and donor concentration. A higher Papp goes with ready permeation. For `C#CCNCc1cn(-c2cc(NC(=S)NCC)ncn2)cn1`, the IC50 in data set [4] is 5.24 µM; in data set [8], over 40 µM; in [10], 0.354 µM; in data set [11], 4.33 µM. The Papp at 12 h, 100 ug/ml in data set [5] stood at 2.78 ×10⁻⁶ cm/s. In data set [6], the Activity (umolequiv/umol) stood at 1.18. This molecule returned an inhibition in data set [7] of 15.2%. Further, the Ratio IC50 in data set [9] is 0.826; in data set [12], over 113.
`COc1ccc(CCN2CCC(Nc3nc4ccccc4n3Cc3ccc(F)cc3)CC2)cc1` [ASTEMIZOLE]: the apparent permeability (Papp) at 12 h, 100 ug/ml in [5] was 8.48 ×10⁻⁶ cm/s. In data set [13], the Papp at 18 h, 25 ug/ml is 11 ×10⁻⁶ cm/s.
